The source of these data is ChEMBL document CHEMBL1126933, “Syntheses and biological activities of potent potassium channel openers derived from (+/-)-2-oxo-1-pyridin-3-yl-cyclohexanecarbothioic acid methylamide: new potassium channel openers” (1993).

The term IC90 denotes the concentration needed for an effect of 90%.

The species entered for the experiment is Rattus norvegicus. The experiment can be described thus: In vitro relaxation of de-endothelialized rat aortic strips toned with 20 mM KCl. Type of experiment: functional. To be noted: Aorta. The method, boiled down: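 Rat aortic rings cut into transverse strips, endothelium removed by gentle rubbing. Strips held in Krebs bicarbonate buffer at 37 °C, gassed with 95% O2/5% CO2, isometric tension recorded. Equilibrated 90 min at 2 g resting tension, then contracted with 20 mmol KCl. At maximal contraction, relaxation measured by cumulative concentration-response, each next concentration added once the previous one reached maximal effect.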
In turn, `CNC(=S)[C@@]1(c2cccnc2)CCCC[S+]1[O-]` (some centres undefined) returned an IC90 of 400 nM.

`C/N=C(/S)[C@@]1(c2cccnc2)CCCC[C@@H]1CCO` came in with an IC90 of 1700 nM. For `C/N=C(/S)[C@@]1(c2cccnc2)CCCC[C@@H]1CCNC(=O)c1ccccc1`, it took 300 nM to reach the 90% level (IC90). `C/N=C(/S)C1(c2cccnc2)CCCCC1=O` (centres undefined): the 90% effect level (IC90) was put at 800 nM. Compound `C/N=C(/S)[C@@]1(c2cccnc2)CCCC[C@@H]1CCNC(=O)c1ccc(F)cc1` showed an IC90 of 500 nM. As for `C/N=C(/S)C1(c2cccnc2)CCCC/C1=C\CSc1ccccc1` (centres undefined), the figure is 3 nM; as for `C/N=C(/S)[C@@]1(c2cccnc2)CCCC[C@@H]1CCNS(C)(=O)=O`, 170 nM; as for `C/N=C(/NCC[C@H]1CCCC[C@@]1(/C(S)=N\C)c1cccnc1)NS(=O)(=O)c1ccccc1`, 300 nM. As for `C/N=C(/S)[C@@]1(c2cccnc2)CCCC[C@@H]1C/C=N/OCc1ccccc1`, the figure is 30 nM; as for `C/N=C(/S)[C@@]1(c2cccnc2)CCCC[C@@H]1CCOC(=O)c1ccc(F)cc1`, 100 nM; as for `C/N=C(/S)[C@@]1(c2cccnc2)CCCC[C@@H]1CCNS(=O)(=O)c1cccs1`, 1 nM. In the case of `C/N=C(/S)[C@@]1(c2cccnc2)CCCC[C@@H]1CCNS(=O)(=O)c1ccc(Cl)cc1`, the IC90 was 30 nM.

Take `C/N=C(/S)[C@@]1(c2cccnc2)CCCC[C@@H]1CCNC(=O)Cc1ccccc1`: the IC90 is 300 nM. As to `C/N=C(/S)[C@@]1(c2cccnc2)CCCC[C@@H]1CCNS(=O)(=O)c1ccc([N+](=O)[O-])cc1`, the IC90 was 300 nM. For `CNC(=S)[C@@]1(c2cccnc2)CCCC[C@@H]1CCNS(=O)(=O)c1ccc(OC)cc1`, the IC90 is 300 nM. In other words, the sub-micromolar range.

As for `C/N=C(/S)[C@@]1(c2cccnc2)CCCC[C@@H]1CCN1C(=O)COCC1=O`, the IC90 was 100 nM. `C/N=C(/S)[C@@]1(c2cccnc2)CCCC[C@@H]1CCNS(=O)(=O)c1cccnc1` gave an IC90 of 3 nM. With `C/N=C(/S)C1(c2cccnc2)CCCC/C1=C\COc1ccc(O)cc1` (centres undefined) the figure was 300 nM; with `C/N=C(/S)[C@@]1(c2cccnc2)CCCC[C@@H]1CCNS(=O)(=O)c1ccccc1`, 0.3 nM. On to `C/N=C(/S)[C@@]1(c2cccnc2)CCCC[C@@H]1CCNS(=O)(=O)c1ccc(F)cc1`, for which the IC90 was 7 nM. Compound `C/N=C(/S)[C@@]1(c2cccnc2)CCCC[C@@H]1CC#N` came in with an IC90 of 300 nM. As for `C/N=C(/NCC[C@H]1CCCC[C@@]1(/C(S)=N\C)c1cccnc1)NS(C)(=O)=O`, the figure is 30 nM; as for `C/N=C(/S)C1(c2cccnc2)CCCC/C1=C\C=O` (centres undefined), 8000 nM; as for `CNC(=S)[C@@]1(c2cccnc2)CCCC[C@@H]1CC(=O)OC`, 300 nM.

Consider `C/N=C(/S)C1(c2cccnc2)CCCC/C1=C\C=N\OCC(O)CO` (centres undefined), for which the 90% effect level (IC90) was put at 3000 nM.

`C/N=C(/S)[C@@]1(c2cccnc2)CCCC[C@@H]1CCNC(C)=O` yielded an IC90 of 130 nM. As for `C/N=C(/S)C1(c2cccnc2)CCCC/C1=C\C#N` (centres undefined), the figure is 10000 nM.

As to `C/N=C(/S)[C@@]1(c2cccnc2)CCCC[C@@H]1CCNc1ccccc1`, it took 3 nM to reach the 90% level (IC90). Take `C/N=C(/S)[C@@]1(c2cccnc2)CCCC[C@@H]1CCN`: the IC90 stood at 10000 nM. `C/N=C(/S)[C@@]1(c2cccnc2)CCCC[C@@H]1CCNS(=O)(=O)c1ccc(F)c(F)c1` returned an IC90 of 10 nM. As for `C/N=C(/S)[C@@]1(c2cccnc2)CCCC[C@@H]1CCNC(=O)C(C)C`, the figure is 300 nM; as for `C/N=C(/S)C1(c2cccnc2)CCCC/C1=C\COc1ccc([N+](=O)[O-])cc1` (centres undefined), 100 nM.

For the compound `C/N=C(/S)C1(c2cccnc2)CCCC/C1=C\C=N\OCc1ccc(F)cc1` (centres undefined), the 90% effect level (IC90) was put at 100 nM. With `C/N=C(/S)[C@@]1(c2cccnc2)CCCC[C@@H]1CCOC(=O)c1ccccc1`, it took 30 nM to reach the 90% level (IC90). Regarding `C/N=C(/S)[C@@]1(c2cccnc2)CCCC[C@@H]1CCOC(C)=O`, the IC90 stood at 30 nM. With `C/N=C(/S)[C@@]1(c2cccnc2)CCCC[C@@H]1C/C=C/c1ccc(F)cc1` the figure was 10 nM. As for `C/N=C(/S)[C@@]1(c2cccnc2)CCCC[C@@H]1C/C=C/c1ccccc1`, the figure is 100 nM; as for `C/N=C(/S)C1(c2cccnc2)CCCC/C1=C\COc1ccccc1` (centres undefined), 65 nM. With `C/N=C(/S)C1(c2cccnc2)CCCC/C1=C\CO` (centres undefined) the figure was 10000 nM.
